This note sets out measurements from ChEMBL document CHEMBL1255240, “The mitochondrion is a site of trypanocidal action of the aromatic diamidine DB75 in bloodstream forms of Trypanosoma brucei” (Antimicrob Agents Chemother, 2008).

Series [1] deals with Trypanosoma brucei brucei. Put plainly: Antimicrobial activity against Trypanosoma brucei brucei 427 bloodstream form assessed as reduction in mitochondrial membrane potential at 10 uM using rhodamine 123 exclusion test. It counts as functional, organism-based. In outline:
(§1)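 Rat-derived bloodstream cells washed in Tes buffer pH 7.5 (10 mM glucose, 1.0% fatty acid-free BSA) at room temperature. Cells at 10^7/ml pretreated with compound for the stated time, then 250 nM Rh123 for 2 min. Diluted 1:10 and flow cytometry (excitation 507, emission 529 nm) on 20,000 cells. % decrease in mean fluorescence versus untreated cells; at least three independent experiments.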

Series [2] concerns Trypanosoma brucei brucei. Put plainly: Inhibition of respiration in Trypanosoma brucei brucei 427 bloodstream form mitochondria using glycerol-3-phosphate as substrate at 2 mM. In kind it is functional. In outline:
(§2)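 Bloodstream trypanosomes were taken from infected rat blood and purified on DE52. They were lysed with glass beads, and a mitochondrial fraction was isolated by differential centrifugation at 0–4°C. Mitochondria at 0.8 mg/ml were held in mannitol/HEPES/EGTA/MgSO4 buffer, pH 7.4, without glucose, with 20 mM L-α-glycerol phosphate as substrate. Compound was added after a stable reading (about 2 min), and O2 consumption was recorded by oxygen electrode at 37°C.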

The test system of series [3] is Trypanosoma brucei brucei. Put plainly: Inhibition of respiration in Trypanosoma brucei brucei 427 bloodstream form mitochondria using glycerol-3-phosphate as substrate at 10 uM. In kind it is functional. The method, boiled down: as §2
Series [4] has as its system Trypanosoma brucei brucei. Put plainly: Antimicrobial activity against Trypanosoma brucei brucei 427 bloodstream form assessed as reduction in mitochondrial membrane potential at 10 uM after 5 mins using rhodamine 123 exclusion test relative to control. In kind it is functional. The arrangement: scale not given: the % may be the effect or the level left. In outline: as §1

For series [5], the system named is Trypanosoma brucei brucei. As to the kind of experiment: Antimicrobial activity against Trypanosoma brucei brucei 427 bloodstream form assessed as reduction in mitochondrial membrane potential at 10 uM after 1 min using rhodamine 123 exclusion test. It counts as functional. The arrangement: scale not given: the % may be the effect or the level left. In outline: as §1

The test system of series [6] is Trypanosoma brucei brucei. As to the kind of experiment: Antimicrobial activity against Trypanosoma brucei brucei 427 bloodstream form assessed as inhibition of mitochondrial ATPase activity at 50 uM after 10 mins. In kind it is functional. In outline: (§3)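 Bloodstream-form mitochondrial fraction, 100 μg protein, in 20 mM Tris-HCl pH 7.4 with 15 mM KH2PO4, 0.6 M sorbitol, 10 mM MgSO4 and 2.5 mg/ml fatty acid-free BSA. Pre-incubated 10 min on ice with compound (final 10, 50 or 100 μM; oligomycin 50 μM pretreatment where combined), then 0.20 mM ATP for 30 min at 30°C. Perchloric acid quench; remaining ATP by luciferase against a standard curve, blank subtracted. Activity relative to untreated control (100%). Duplicates; three independent experiments.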

For series [7], the system named is Trypanosoma brucei brucei. Put plainly: Antimicrobial activity against Trypanosoma brucei brucei 427 bloodstream form assessed as inhibition of glucose-dependent cellular respiration. In kind it is functional, organism-based. In outline:
(§4)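 Bloodstream trypanosomes from infected rat blood, DE52-purified, washed once in mannitol-based buffer pH 7.4 (220 mM mannitol, 25 mM HEPES, 2 mM EGTA, 5 mM MgSO4) with 20 mM glucose. O2 uptake of 2.0 × 10^6 cells/ml recorded with an oxygen electrode at 37°C. % inhibition from the rates just before vs after compound addition. Two independent experiments.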

For series [8], the system named is Trypanosoma brucei brucei. As to the kind of experiment: Antimicrobial activity against Trypanosoma brucei brucei 427 bloodstream form assessed as inhibition of glucose-dependent cellular respiration at 300 uM. In kind it is functional, organism-based. In outline:
as §4

In series [9] the test system is Trypanosoma brucei brucei. As to the kind of experiment: Inhibition of respiration in Trypanosoma brucei brucei 427 bloodstream form mitochondria using glycerol-3-phosphate as substrate at 600 uM. In kind it is functional. In outline: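 Mitochondrial fraction from rat-derived bloodstream cells, prepared by glass-bead lysis and differential centrifugation (12,000 × g pellet) at 0–4°C. Suspended to 0.8 mg/ml in glucose-free mannitol buffer pH 7.4 with 20 mM L-α-glycerol phosphate as substrate. O2 uptake by oxygen electrode at 37°C; compound added after a stable reading (about 2 min) and recording continued several minutes.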

The subject of series [10] is Trypanosoma brucei brucei. As to the kind of experiment: Antimicrobial activity against Trypanosoma brucei brucei 427 bloodstream form assessed as reduction in mitochondrial membrane potential at 1 uM after 1 min using rhodamine 123 exclusion test. In kind it is functional, organism-based. The method, boiled down: as §1
For series [11], the system named is Trypanosoma brucei brucei. As to the kind of experiment: Antimicrobial activity against Trypanosoma brucei brucei 427 bloodstream form assessed as inhibition of mitochondrial ATPase activity 10 uM after 10 mins. In kind it is functional. On the set-up: scale not given: the % may be the effect or the level left. In outline:
as §3

Series [12] deals with Trypanosoma brucei brucei. As to the kind of experiment: Antimicrobial activity against Trypanosoma brucei brucei 427 bloodstream form assessed as inhibition of mitochondrial ATPase activity at 100 uM after 10 mins. In kind it is functional. The arrangement: scale not given: the % may be the effect or the level left. The method, boiled down:
as §3

Series [13] concerns Trypanosoma brucei brucei. As to the kind of experiment: Antimicrobial activity against Trypanosoma brucei brucei 427 bloodstream form assessed as inhibition of mitochondrial ATPase activity pretreated with oligomycin for 10 mins. In kind it is functional. In outline:
as §3

Series [14] can be described thus: Drug uptake in Trypanosoma brucei brucei 427 bloodstream form nucleus at 1 uM after 5 mins by fluorescence microscopy. It counts as ADME. In outline: (§5)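 Cells (about 10^6) incubated with 1.0 μM compound in cBMEM (MEM-based, 10% heat-inactivated FBS) at 37°C, 5% CO2. Aliquots taken at set times, pelleted, and dried films examined by UV fluorescence microscopy. Intrinsic blue fluorescence (excitation 365, emission 465 nm) scored in nucleus and kinetoplast.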

The nature of series [15]: Drug uptake in Trypanosoma brucei brucei 427 bloodstream form kinetoplast at 1 uM after 5 mins by fluorescence microscopy. In kind it is ADME. The method, boiled down: as §5
A short description of series [16]: Drug uptake in Trypanosoma brucei brucei 427 bloodstream form mitochondria at 100 uM after 5 mins by fluorescence microscopy. In kind it is ADME. The method, boiled down:
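Living cells (10^6/ml) loaded with 25 nM MitoTracker Red CMXRos for 30 min at 37°C, washed, then given 100 μM compound for 5 min. Immobilised in 1.5% agarose (3.0% mixed 1:1) on a cold slide. Viewed with a DAPI-FITC-Texas Red triple filter; pink overlap taken as mitochondrial colocalisation.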

Series [17] concerns Trypanosoma brucei brucei. As to the kind of experiment: Antimicrobial activity against Trypanosoma brucei brucei 427 bloodstream form assessed as reduction in mitochondrial membrane potential at 4 uM after 10 mins using rhodamine 123 exclusion test relative to control. It counts as functional. On the set-up: scale not given: the % may be the effect or the level left. In outline:
as §1

For series [18], the system named is Trypanosoma brucei brucei. As to the kind of experiment: Antimicrobial activity against Trypanosoma brucei brucei 427 bloodstream form assessed as reduction in mitochondrial membrane potential at 4 uM after 1 min using rhodamine 123 exclusion test. In kind it is functional. The arrangement: scale not given: the % may be the effect or the level left. In outline:
as §1

Series [19] has as its system Trypanosoma brucei brucei. As to the kind of experiment: Antimicrobial activity against Trypanosoma brucei brucei 427 bloodstream form assessed as reduction in mitochondrial membrane potential at 10 uM after 10 mins using rhodamine 123 exclusion test relative to control. It counts as functional. On the set-up: scale not given: the % may be the effect or the level left. In outline: as §1

Activity calls are given as the source filed them. The calls are words filed in the database; no cut-off is given here.

Take `CCCCCC[C@H]1C(=O)O[C@H](C)[C@H](NC(=O)c2cccc(NC=O)c2O)C(=O)O[C@@H](C)[C@@H]1OC(=O)CC(C)C`: in [1], the result was inactive.
For `O=C(NO)c1ccccc1O`, the inhibition entry in [2] and in series [3] was “Active” each time.
For the compound `N#CC(C#N)=NNc1cccc(Cl)c1` [CARBONYL CYANIDE M-CHLOROPHENYLHYDRAZONE], the Activity came to 51% in series [4] and 36% in series [5]. The outcome in series [6] was inactive.
`N=C(N)c1ccc(-c2ccc(-c3ccc(C(=N)N)cc3)o2)cc1` [FURAMIDINE]: the IC50 in series [7] is 20 µM. Besides, the outcome in [8], in [10] and in series [13] was Active. For the same compound, the inhibition entry in [9] is “inactive”. In addition, the Activity in series [5] is 57%; in series [6] it was 47%; in [11] it was 20%; in series [12], 47%. The Drug uptake entry in series [14], in series [15] and in series [16] was “Active” in each case.
For the compound `CC[C@H]1/C=C/C=C/C[C@@H](C)[C@H](O)[C@@](C)(O)C(=O)[C@@H](C)[C@H](O)[C@@H](C)C(=O)[C@@H](C)[C@H](O)[C@@H](C)/C=C/C(=O)O[C@@H]2[C@H](C)[C@H](CC1)O[C@]1(CC[C@H](C)[C@H](C[C@@H](C)O)O1)[C@H]2C` [OLIGOMYCIN], the results for the Activity in series [17], in series [18] and in series [6] were 50%, 23% and 30%, respectively.
Consider `CC(C)[C@@H]1NC(=O)[C@H](C)OC(=O)[C@@H](C(C)C)NC(=O)[C@@H](C(C)C)OC(=O)[C@H](C(C)C)NC(=O)[C@H](C)OC(=O)[C@@H](C(C)C)NC(=O)[C@@H](C(C)C)OC(=O)[C@H](C(C)C)NC(=O)[C@H](C)OC(=O)[C@@H](C(C)C)NC(=O)[C@@H](C(C)C)OC1=O` [VALINOMYCIN], for which, in series [19], the Activity is 70%.
